Experimental data as given in PMC3918441 (Cell reports, 2014).

Assays:
[1] = system: KDM5B PHD3 finger; assay: 1H,15N HSQC NMR titration, KDM5B PHD3; type: binding, human; conditions: WT PHD3; 1H,15N HSQC titration, 298K, 0.1 mM protein, 12-mer peptides
How it was run: (§1)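 1H,15N HSQC titration of uniformly 15N-labeled PHD3 at 0.1 mM, wild type or mutated (including D1506R). Spectra recorded with increasing concentrations of 12-mer histone tail peptides and superimposed. Per-residue normalized chemical shift changes calculated as Δδ = √[(ΔδH)² + (ΔδN/5)²].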

[2] = target: T1, KDM5B PHD1 finger (Homo sapiens, UniProt Q9UGL1); assay: 1H,15N HSQC NMR titration, KDM5B PHD1; type: binding; conditions: WT PHD1; NMR spectra, 298K, 0.1 mM 15N-labeled protein, 12-mer peptide
T1 sequence (Q9UGL1 309-359 limits assumed): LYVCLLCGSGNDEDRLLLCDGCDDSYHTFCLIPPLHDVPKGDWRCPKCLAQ
How it was run: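 Uniformly 15N-labeled wild-type PHD1 at 0.1 mM; 1H,15N HSQC spectra recorded over increasing concentrations of 12-mer histone tail peptides. Normalized shift change Δδ = √[(ΔδH)² + (ΔδN/5)²] in ppm. Kd obtained by nonlinear least-squares fit of Δδ against peptide and protein concentrations to a quadratic binding equation.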

[3] = system: KDM5B PHD3 finger; assay: Tryptophan fluorescence titration, KDM5B PHD3; type: binding, human; conditions: WT PHD3; NMR and fluorescence spectroscopy
How it was run: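 Tryptophan fluorescence at 25 °C: PHD3 in PBS titrated with increasing histone peptide concentrations. Excitation 295 or 280 nm; emission scanned 305–405 nm in 0.5 nm steps with 1 s integration; three scans averaged. Kd from nonlinear least-squares fit of intensity change to a quadratic binding equation; mean of three separate experiments, error as standard deviation.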

[4] = system: KDM5B PHD3 mutants (W1502, W1512, D1506R); assay: Binding to KDM5B PHD3 mutants; design: species or system human; conditions: Fig. 6c-e
How it was run: as §1

Row | Substance | pattern of chemical shift changes in HSQC spectra of PHD3 [1] | affinity of association [2] | preference of PHD3 among H3K4me3/2/1/0 [3] | interaction with PHD3 D1506R mutant ([4]; acidic D1506 replaced with an arginine) | interaction with PHD3 W1502 and W1512 mutants ([4]; mutation of W1502 and W1512)
1 | H3K4me2: H3K4me2 peptide, residues 1-12 of H3, dimethylated lysine 4 | almost identical pattern of chemical shift changes |  |  |  | 
2 | H3K4me3: trimethylated H3K4me3 peptide, 12-mer histone tail peptide; biotinylated in pull-downs | almost identical pattern of chemical shift changes | almost negligible association in the mM range of affinities | only slight preference for the trimethylated state of H3K4 | reduced it | disrupted interaction
3 | H3K4me1: H3K4me1 peptide, residues 1-12 of H3, monomethylated lysine 4 | almost identical pattern of chemical shift changes |  |  |  | 
